High-throughput results: PubChem BioAssay, several laboratories
MsrA inh – bovine MsrA enzyme inhibitors, primary screen, biochemical, absorbance, HTS; inhibition, % at 15.5 µM; purified bovine MsrA, absorbance read-out; Methionine sulfoxide reductase A (Bos taurus); 0.75% of 360,000 active; in the data active means inhibition above about 4.5%;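 further: 0% = vehicle wells with enzyme and 100% = reference inhibitor wells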
bovine MsrA act – bovine MsrA enzyme activators, primary screen, biochemical, absorbance, HTS; 0.3% of 360,000 active; Methionine sulfoxide reductase A (Bos taurus); purified bovine MsrA, absorbance read-out; activation, % at 10.6 µM; AID 602163, 2012; in the data active means activation above about 7.5%;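 further: 0% = vehicle and 100% = reference activator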
ARFGAP1 inhibitor – inhibitors of rat ARFGAP1 GAP activity, primary screen, biochemical, fluorescence polarization, GDP tracer; Arfgap1-stimulated ARF1 GTP hydrolysis, GDP FP detection; inhibition, % at 16.5 µM; 0.26% of 360,000 active; AID 651572, 2012;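 active means inhibition above a per-plate limit, mean inhibition of low control wells plus 3 SD, cut at about 25% in these data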;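 further: 0% = DMSO wells with enzyme and 100% = wells lacking Arfgap1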
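Replicates: Single well per compound | Assay system: Truncated rat Arfgap1 GAP domain | Control set: No-Arfgap1 wells (100%) versus DMSO full-reaction wells (0%) | Times: Enzyme reaction 120 min at 25 °C after 20 min preincubation | Reagent: Human ARF1(Δ1-17)-GTP substrate | Measured by: Tracer-displacement fluorescence polarization with EDTA stop, 620/688 nm | Measure: Percent inhibition of Arfgap1-stimulated GTP hydrolysis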
sPLA2-III inh – human group III sPLA2 inhibitors, primary screen, biochemical, QFRET, BODIPY PC-A2 liposome substrate; Group 3 secretory phospholipase A2 (Homo sapiens), Q9NZ20; QFRET BODIPY PC-A2 liposome hydrolysis, fluorescence; inhibition, % at 12.2 µM; 0.56% of 370,000 active;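 active means inhibition above mean plus 3 SD of compounds lying within the high and low control bounds, cut at about 19% in these data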;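 further: 0% = median of test compound wells and 100% = no enzyme DMSO wells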
Target sequence (Q9NZ20 whole entry, looked up): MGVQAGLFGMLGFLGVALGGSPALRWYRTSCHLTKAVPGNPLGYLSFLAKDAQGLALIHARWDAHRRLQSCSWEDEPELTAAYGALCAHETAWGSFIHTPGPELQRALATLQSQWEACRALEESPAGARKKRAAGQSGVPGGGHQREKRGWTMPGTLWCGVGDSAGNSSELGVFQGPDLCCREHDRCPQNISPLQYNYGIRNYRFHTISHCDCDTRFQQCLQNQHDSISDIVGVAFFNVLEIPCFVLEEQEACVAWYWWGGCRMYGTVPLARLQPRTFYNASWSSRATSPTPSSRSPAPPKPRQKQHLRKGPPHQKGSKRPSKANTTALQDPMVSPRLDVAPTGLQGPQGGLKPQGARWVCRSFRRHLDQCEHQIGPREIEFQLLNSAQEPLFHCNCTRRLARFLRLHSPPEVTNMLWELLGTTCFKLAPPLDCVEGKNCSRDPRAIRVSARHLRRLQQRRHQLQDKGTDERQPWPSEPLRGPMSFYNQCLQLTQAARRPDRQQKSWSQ
ASAP1 GAP inh – inhibitors of human ASAP1 ArfGAP activity, primary screen, biochemical, fluorescence polarization; Arf-GAP with SH3 domain, ANK repeat and PH domain-containing protein 1 (Homo sapiens), …; ASAP1-stimulated ARF1 GTP hydrolysis, GDP FP detection; inhibition, % at 16.5 µM; 0.19% of 360,000 active; AID 624377, 2012; in the data active means inhibition above about 25%;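 further: 0% = vehicle with enzyme and substrate and 100% = no enzyme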
Rev-erbA mod – modulators of Rev-erb alpha DNA binding, primary screen, biochemical, FITC-DNA, fluorescence polarization, uHTS. 0.79% of 370,000 active. Nuclear receptor subfamily 1 group D member 1 (Homo sapiens), P20393. Rev-erbα–FITC-DNA binding, 90 min. AID 1259318, 2017. activity, % at 10 µM;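 active means activity above about 14%, limit read from the data; passing the limit was not always enough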;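 further: 0% = DMSO wells with 35 nM protein and 100% = DMSO wells with 750 nM protein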
ARFGAP1 inh conf – ARFGAP1 inhibitor hit confirmation, biochemical, fluorescence polarization, triplicate | 30% of 890 active | shares compounds with ARFGAP1 inhibitor | ARFGAP1-stimulated ARF1 GTP hydrolysis, GDP tracer FP | inhibition, % at 16.5 µM;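 active means average inhibition over triplicates above the hit cutoff set in the earlier primary screen, cut at about 25% in these data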;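 further: 0% = Arfgap1 plus ARF1-GTP with DMSO and 100% = wells lacking Arfgap1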
Numbers without * were called inactive; x = not tested or not shown. Most compounds without a hit are left out; they make up all but 2.7% or so of the library.

SMILES | MsrA inh | bovine MsrA act | ARFGAP1 inhibitor | sPLA2-III inh | ASAP1 GAP inh | Rev-erbA mod | ARFGAP1 inh conf
CC(C)CNc1cccc2c1S(=O)(=O)N(Cc1cn(Cc3ccc(C(F)(F)F)cc3)nn1)Cc1ccccc1O2 | x | x | x | -10.3 | x | 2.6 | x
N#Cc1ccc(Nc2nc(-c3ccccc3)cs2)cc1 | -0.6 | -4.1 | 30.3* | -20.6 | 0.1 | 0.1 | 14.3
COc1cccc(-c2csc(N3CCN(C(=O)Nc4ccc(Cl)cc4)CC3)n2)c1 | 0.3 | -0.3 | 28.1* | -0.5 | 3.0 | 3.1 | 5.8
CCCCCn1c(=O)[nH]c2cc(C(=O)N3CCN(C(=O)OCC)CC3)ccc2c1=O | -0.4 | -2.3 | 25.0* | -4.8 | -5.6 | 0.7 | 5.2
CC(=O)c1cccc(-c2ccnc3c2CC(C(=O)Nc2cccc(NS(C)(=O)=O)c2)O3)c1 (centres undefined) | 0.3 | -1.0 | 1.0 | 5.2 | 1.6 | 4.3 | x
O=C(CSc1nc2c(c(=O)n1-c1ccc(Br)cc1)SCC2)NCc1ccco1 | 1.9 | -4.1 | 29.3* | 13.1 | -3.0 | x | -2.7
O=C(N/N=C/c1sc(N2CCOCC2)nc1-c1ccccc1)c1ccccc1Cl | 0.3 | -10.7 | -11.6 | 4.8 | 6.2 | 1.3 | x
N#C/C(=C\c1ccc(Oc2ccc(C(F)(F)F)cc2[N+](=O)[O-])cc1)c1nc2ccccc2[nH]1 | 1.6 | 3.2 | 25.0* | 1.8 | 15.0 | -0.3 | 9.9
O=C(CCc1ccccc1)N[C@H]1[C@H](OC(=O)c2cnccn2)CCC[C@]12C(=O)N(Cc1ccccc1)c1ccccc12 | x | x | x | 11.0 | x | 7.5 | x
O=C(CC(=O)N/N=C/c1ccc(O)cc1)N/N=C/c1ccc(O)cc1 | 2.5 | -2.3 | 7.3 | -6.4 | 8.7 | -6.2 | x
COc1cc(C(=O)Nc2ccc3nc(N4CCN(C)CC4)cc(C)c3c2)cc(OC)c1OC | 1.8 | -9.3 | 28.9* | -20.5 | 12.0 | 1.7 | 25.4*
CCN1CCN(Cc2ccc(NC(=O)c3cc(NC(=O)C(=O)c4c[nH]c5ccccc45)cc(OC)c3)cc2C(F)(F)F)CC1 | -0.3 | -4.5 | 46.3* | -26.1 | 19.8 | 0.3 | 36.2*
COC(=O)c1nnn(-c2cccc(Cl)c2)c1C(=O)OC | 0.8 | -3.5 | 25.4* | 3.3 | -1.2 | -0.1 | 4.5
O=C(CNS(=O)(=O)c1ccc(Br)s1)N1CCN(c2ccccn2)CC1 | x | x | x | 1.3 | x | -3.3 | x
CN(C)c1ccc(/C=N/NS(=O)(=O)c2ccc(Br)cc2)cc1 | 2.2 | -10.3 | -9.6 | 5.0 | -1.7 | 1.5 | x
COc1cc(/C=C(\C#N)c2ccccn2)ccc1OCC(=O)Nc1c(Cl)cccc1Cl | 0.8 | -3.3 | 29.0* | -9.2 | 9.5 | -0.6 | 31.1*
COc1cccc(CNC(=O)COC(=O)c2c(NC(C)=O)sc(C)c2C)c1 | -0.3 | -8.4 | 4.7 | -5.5 | -2.6 | -6.2 | x
Brc1ccc(Nc2ncnc3[nH]ncc23)cc1 | -1.0 | -2.5 | 2.0 | -13.4 | -5.8 | -1.7 | x
COc1ccc(C(=O)N[C@H](C(=O)Nc2ccc(S(=O)(=O)N3CCOCC3)cc2)C(C)C)cc1 | 0.8 | -2.9 | 25.1* | -14.4 | 7.7 | -6.7 | 2.9
CC(C)C[C@H]1CN(CCCC[C@H]2CNC(=O)C(=O)N2CC2CCCCC2)C(=O)C(=O)N1CCc1ccccc1 | -0.3 | -0.9 | 30.1* | -3.3 | -13.7 | 4.2 | 3.3
O=c1cc(-c2cc3ccccc3o2)c2cc(O)ccc2o1 | x | -4.7 | x | x | x | x | x
CC(=O)N1CCc2cc(S(=O)(=O)NCCC(=O)NCc3ccc(Cl)cc3)ccc21 | x | x | x | 3.4 | x | 6.2 | x
CCN(CC)C(=O)CC[C@H]1CC[C@]2(CCCN(CC3CC3)C2)O1 | x | x | x | 4.6 | x | 1.9 | x
CCNc1nc(-c2sc(NC(=O)C(C)(C)C)nc2C)c(-n2cc(-c3ccccc3)nn2)s1 | 1.3 | -6.2 | 31.9* | -8.5 | 10.0 | 3.2 | 2.8
